Measurements taken from ChEMBL document CHEMBL3616394 (Eur J Med Chem, 2015).
Active and inactive are the calls of the source. The rule behind the calls is not given here.

Legend:
[1] = molecular target: T1, Neuronal acetylcholine receptor; alpha4/beta2 (Rattus norvegicus, UniProt P09483+P12390); assay: Displacement of [3H]epibatidine from rat alpha4beta2 nAChR expressed in HEK293 cells after 4 hrs by scintillation counting assay; type: cell-based
[2] = molecular target: Neuronal acetylcholine receptor; alpha4/beta4 (Rattus norvegicus, UniProt P09483+P12392); assay: Displacement of [3H]epibatidine from rat alpha4beta4 nACHR expressed in HEK293 cells after 4 hrs by scintillation counting assay; type: cell-based; conditions: for pKi: hek293
[3] = molecular target: Neuronal acetylcholine receptor; alpha3/beta4 (Rattus norvegicus, UniProt P04757+P12392); assay: Displacement of [3H]epibatidine from rat alpha3beta4 nACHR expressed in HEK293 cells after 4 hrs by scintillation counting assay; type: cell-based; conditions: for pKi: hek293
[4] = molecular target: T2, Neuronal acetylcholine receptor subunit alpha-4/beta-2 (Mus musculus) (UniProt Q9ERK7+O70174); assay: Agonist activity at recombinant mouse alpha4beta2 nAChR expressed in HEK293 cells at >=100 uM after 30 min by FLIPR potential blue assay; type: cell-based
Outline: (§1)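 FLIPR membrane potential (FMP) dye assay on α4β2-HEK293T cells. Cells were washed in Krebs buffer (pH 7.4) and loaded with dye (0.5 mg/ml) for 30 min at 37 °C. Emission at 565 nm with excitation at 525 nm was read 20 s before and 70 s after ligand addition. Response was the ΔFU between maximal levels. Duplicate wells, at least three experiments.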

[5] = molecular target: T3, Neuronal acetylcholine receptor; alpha3/beta4 (Rattus norvegicus) (UniProt P04757+P12392); assay: Agonist activity at recombinant rat alpha3beta4 nAChR expressed in HEK293 cells at 300 uM after 30 min by FLIPR potential blue assay; type: cell-based
Outline: (§2)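 Stable rat α3β4 HEK293 cells were loaded with FMP dye (0.5 mg/ml) in Krebs-HEPES buffer, pH 7.4, for 30 min at 37 °C. For antagonist runs, the test compound was included in the dye buffer and EC70-EC80 ACh was then added. Fluorescence was read at ex 525/em 565 nm, 20 s before and 70 s after ligand addition, and ΔFU taken. Runs were done in duplicate, at least three times.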

[6] = Binding affinity to Aplysia californica AChBP after 300 seconds by SPR biosensor analysis
[7] = molecular target: T1, Neuronal acetylcholine receptor; alpha4/beta2; assay: Displacement of [3H]epibatidine from rat alpha4beta2 nAChR expressed in HEK293 cells after 4 hr by scintillation counting assay
[8] = molecular target: T2, Neuronal acetylcholine receptor subunit alpha-4/beta-2 (Mus musculus); assay: Agonist activity at recombinant mouse alpha4beta2 nAChR expressed in HEK293 cells at 300 uM after 30 min by FLIPR potential blue assay; type: cell-based; outline: as §1
[9] = molecular target: T2, Neuronal acetylcholine receptor subunit alpha-4/beta-2 (Mus musculus); assay: Agonist activity at recombinant mouse alpha4beta2 nAChR expressed in HEK293 cells at >=30 uM after 30 min by FLIPR potential blue assay; type: cell-based; outline: as §1
[10] = molecular target: T3, Neuronal acetylcholine receptor; alpha3/beta4 (Rattus norvegicus); assay: Antagonist activity at recombinant rat alpha3beta4 nAChR expressed in HEK293 cells assessed as inhibition of acetylcholine-induced effect at >=100 uM after 30 min by FLIPR potential blue assay; type: cell-based; outline: as §2
[11] = molecular target: Neuronal acetylcholine receptor subunit alpha-4/beta-2 (Mus musculus, UniProt O70174+Q9ERK7); assay: Antagonist activity at recombinant mouse alpha4beta2 nAChR expressed in HEK293 cells assessed as inhibition of acetylcholine-induced effect after 30 min by FLIPR potential blue assay; type: cell-based
Outline: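 FMP dye assay on α4β2-HEK293T cells. Antagonist was dissolved in the dye-loading Krebs buffer (pH 7.4) and preincubated 30 min at 37 °C. EC70–EC80 ACh was then added as final agonist. 565 nm emission was read before and after addition, and inhibition curves were built from ΔFU at eight concentrations. IC50 fitted; duplicate, at least three experiments.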

[12] = molecular target: T1, Neuronal acetylcholine receptor; alpha4/beta2; assay: Agonist activity at rat (alpha4)2(beta2)3 nAChR expressed in Xenopus oocyte by two electrode voltage-clamp electrophysiology assay
Outline: (§3)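 Xenopus laevis oocytes were injected with about 25 ng total cRNA for rat α4 and β2. The α4:β2 ratio was 1:4 for (α4)2(β2)3 and 10:1 for (α4)3(β2)2. Oocytes were kept at 15-18 °C and recorded 2-5 days later, clamped at -60 mV. Peak currents were taken across 10 nM-10 mM agonist, with 10 min washes between applications. Currents were normalised on the same oocyte to ACh, 300 µM at (α4)2(β2)3 and 1 mM at (α4)3(β2)2.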

[13] = molecular target: Neuronal acetylcholine receptor; alpha4/beta2 (Rattus norvegicus) (UniProt P09483+P12390); assay: Agonist activity at rat (alpha4)3(beta2)2 nAChR expressed in Xenopus oocyte by two electrode voltage-clamp electrophysiology assay relative to acetylcholine; outline: as §3
[14] = molecular target: T1, Neuronal acetylcholine receptor; alpha4/beta2; assay: Agonist activity at rat (alpha4)3(beta2)2 nAChR expressed in Xenopus oocyte by two electrode voltage-clamp electrophysiology assay; outline: as §3

T2 sequence (O70174 31-629 partner limits assumed): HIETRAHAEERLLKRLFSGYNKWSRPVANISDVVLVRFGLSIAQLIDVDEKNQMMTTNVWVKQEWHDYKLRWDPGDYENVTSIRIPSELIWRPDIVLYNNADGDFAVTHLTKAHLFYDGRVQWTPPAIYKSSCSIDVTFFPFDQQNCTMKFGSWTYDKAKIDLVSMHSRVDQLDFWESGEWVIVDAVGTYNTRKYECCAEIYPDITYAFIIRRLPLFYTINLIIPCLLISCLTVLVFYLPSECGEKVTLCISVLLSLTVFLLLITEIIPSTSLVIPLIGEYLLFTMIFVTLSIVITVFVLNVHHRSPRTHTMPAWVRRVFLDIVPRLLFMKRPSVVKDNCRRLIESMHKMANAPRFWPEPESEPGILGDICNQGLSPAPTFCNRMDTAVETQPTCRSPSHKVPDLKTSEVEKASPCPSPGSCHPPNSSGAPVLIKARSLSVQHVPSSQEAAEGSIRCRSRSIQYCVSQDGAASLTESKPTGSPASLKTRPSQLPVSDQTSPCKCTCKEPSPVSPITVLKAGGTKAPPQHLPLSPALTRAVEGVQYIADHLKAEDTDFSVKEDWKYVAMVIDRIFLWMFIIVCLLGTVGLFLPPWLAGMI
T2 sequence (Q9ERK7 26-501 limits assumed): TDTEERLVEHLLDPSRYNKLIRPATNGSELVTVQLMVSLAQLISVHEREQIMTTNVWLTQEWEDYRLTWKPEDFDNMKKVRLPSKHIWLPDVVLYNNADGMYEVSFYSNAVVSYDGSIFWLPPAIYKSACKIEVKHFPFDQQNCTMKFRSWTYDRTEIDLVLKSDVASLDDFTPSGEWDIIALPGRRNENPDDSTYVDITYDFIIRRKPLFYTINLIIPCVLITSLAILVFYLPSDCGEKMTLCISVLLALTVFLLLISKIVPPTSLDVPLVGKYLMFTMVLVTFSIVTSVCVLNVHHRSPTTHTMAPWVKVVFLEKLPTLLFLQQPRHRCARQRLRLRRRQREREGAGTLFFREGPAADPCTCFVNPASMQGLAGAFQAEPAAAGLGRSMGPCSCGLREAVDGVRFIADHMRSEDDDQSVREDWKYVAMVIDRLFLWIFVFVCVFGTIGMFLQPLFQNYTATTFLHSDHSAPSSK
Chain of Neuronal acetylcholine receptor; alpha3/beta4 (P04757 whole entry): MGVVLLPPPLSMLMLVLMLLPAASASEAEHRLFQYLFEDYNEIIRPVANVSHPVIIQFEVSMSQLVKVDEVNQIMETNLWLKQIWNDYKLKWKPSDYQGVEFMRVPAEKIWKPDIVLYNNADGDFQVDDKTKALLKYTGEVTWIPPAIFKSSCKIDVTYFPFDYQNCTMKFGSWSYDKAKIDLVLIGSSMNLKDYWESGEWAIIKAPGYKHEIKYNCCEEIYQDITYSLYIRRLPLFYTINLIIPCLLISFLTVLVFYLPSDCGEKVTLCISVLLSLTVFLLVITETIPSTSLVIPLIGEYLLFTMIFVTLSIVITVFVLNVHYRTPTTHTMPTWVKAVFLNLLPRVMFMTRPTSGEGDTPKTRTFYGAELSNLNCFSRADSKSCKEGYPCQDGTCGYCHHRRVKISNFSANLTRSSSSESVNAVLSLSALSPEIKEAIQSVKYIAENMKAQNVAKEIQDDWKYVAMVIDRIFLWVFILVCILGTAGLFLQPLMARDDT
Chain of Neuronal acetylcholine receptor; alpha3/beta4 (P12392 whole entry): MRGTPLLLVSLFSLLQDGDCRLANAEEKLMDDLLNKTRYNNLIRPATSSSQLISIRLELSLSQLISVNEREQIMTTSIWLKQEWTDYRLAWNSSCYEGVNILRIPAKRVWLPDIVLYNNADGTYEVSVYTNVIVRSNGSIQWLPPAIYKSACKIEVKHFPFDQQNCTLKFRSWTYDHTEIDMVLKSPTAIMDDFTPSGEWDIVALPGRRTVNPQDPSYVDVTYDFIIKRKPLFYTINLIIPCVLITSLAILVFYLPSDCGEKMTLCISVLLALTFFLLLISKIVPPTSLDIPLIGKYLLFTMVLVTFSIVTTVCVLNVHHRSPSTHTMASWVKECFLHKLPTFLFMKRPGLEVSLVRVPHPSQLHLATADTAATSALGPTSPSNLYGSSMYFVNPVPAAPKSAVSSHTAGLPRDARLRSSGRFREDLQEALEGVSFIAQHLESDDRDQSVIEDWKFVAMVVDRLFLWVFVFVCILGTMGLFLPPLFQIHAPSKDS
T1 sequence (P09483 whole entry): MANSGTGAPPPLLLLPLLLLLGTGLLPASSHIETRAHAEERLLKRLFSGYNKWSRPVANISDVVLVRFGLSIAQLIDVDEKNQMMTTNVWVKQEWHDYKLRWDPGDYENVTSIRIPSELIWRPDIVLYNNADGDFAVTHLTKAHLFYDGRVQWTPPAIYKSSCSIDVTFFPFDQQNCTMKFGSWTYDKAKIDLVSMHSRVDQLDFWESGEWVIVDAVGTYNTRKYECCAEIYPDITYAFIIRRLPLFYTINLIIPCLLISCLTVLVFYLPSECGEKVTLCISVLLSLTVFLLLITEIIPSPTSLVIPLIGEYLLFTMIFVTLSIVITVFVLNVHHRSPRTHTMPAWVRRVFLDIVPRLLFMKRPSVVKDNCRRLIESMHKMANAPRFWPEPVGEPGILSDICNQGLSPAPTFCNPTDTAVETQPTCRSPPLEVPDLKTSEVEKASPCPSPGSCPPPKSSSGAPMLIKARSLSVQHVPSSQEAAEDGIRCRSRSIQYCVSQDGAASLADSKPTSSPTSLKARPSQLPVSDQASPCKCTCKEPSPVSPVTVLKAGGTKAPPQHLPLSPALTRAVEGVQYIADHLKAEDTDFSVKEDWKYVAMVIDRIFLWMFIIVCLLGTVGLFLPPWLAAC
T1 sequence (P12390 whole entry): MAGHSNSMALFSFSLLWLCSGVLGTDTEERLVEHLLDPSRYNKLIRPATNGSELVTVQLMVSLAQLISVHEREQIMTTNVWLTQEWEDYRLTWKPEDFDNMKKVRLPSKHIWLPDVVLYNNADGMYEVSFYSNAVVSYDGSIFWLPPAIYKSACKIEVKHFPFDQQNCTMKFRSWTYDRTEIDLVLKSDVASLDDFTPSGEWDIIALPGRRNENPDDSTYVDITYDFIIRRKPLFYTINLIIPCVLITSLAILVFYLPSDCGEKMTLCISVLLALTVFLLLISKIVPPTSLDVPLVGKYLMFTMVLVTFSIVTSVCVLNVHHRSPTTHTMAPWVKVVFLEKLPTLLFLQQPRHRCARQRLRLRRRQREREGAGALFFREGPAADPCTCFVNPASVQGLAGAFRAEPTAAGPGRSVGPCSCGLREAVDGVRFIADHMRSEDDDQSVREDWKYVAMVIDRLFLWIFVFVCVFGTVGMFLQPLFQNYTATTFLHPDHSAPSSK
Chain of Neuronal acetylcholine receptor; alpha4/beta4 (P09483 whole entry): as the sequence (P09483 whole entry) above
Chain of Neuronal acetylcholine receptor; alpha4/beta4 (P12392 whole entry): as the sequence (P12392 whole entry) above
Chain of Neuronal acetylcholine receptor subunit alpha-4/beta-2 (Q9ERK7 whole entry): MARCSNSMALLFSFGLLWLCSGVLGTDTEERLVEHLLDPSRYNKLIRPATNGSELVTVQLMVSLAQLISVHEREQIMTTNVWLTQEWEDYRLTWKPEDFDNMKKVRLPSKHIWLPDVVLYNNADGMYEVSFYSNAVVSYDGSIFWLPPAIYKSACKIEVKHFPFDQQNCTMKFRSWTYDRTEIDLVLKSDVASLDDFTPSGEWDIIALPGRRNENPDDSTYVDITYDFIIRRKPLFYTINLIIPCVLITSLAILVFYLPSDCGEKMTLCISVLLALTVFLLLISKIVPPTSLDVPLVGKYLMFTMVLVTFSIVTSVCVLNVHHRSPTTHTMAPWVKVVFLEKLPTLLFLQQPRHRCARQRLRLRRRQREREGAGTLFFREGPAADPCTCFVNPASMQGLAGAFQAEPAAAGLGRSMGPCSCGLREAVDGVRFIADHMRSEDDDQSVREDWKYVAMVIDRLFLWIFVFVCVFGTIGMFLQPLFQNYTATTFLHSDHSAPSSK
Chain of Neuronal acetylcholine receptor subunit alpha-4/beta-2 (O70174 whole entry): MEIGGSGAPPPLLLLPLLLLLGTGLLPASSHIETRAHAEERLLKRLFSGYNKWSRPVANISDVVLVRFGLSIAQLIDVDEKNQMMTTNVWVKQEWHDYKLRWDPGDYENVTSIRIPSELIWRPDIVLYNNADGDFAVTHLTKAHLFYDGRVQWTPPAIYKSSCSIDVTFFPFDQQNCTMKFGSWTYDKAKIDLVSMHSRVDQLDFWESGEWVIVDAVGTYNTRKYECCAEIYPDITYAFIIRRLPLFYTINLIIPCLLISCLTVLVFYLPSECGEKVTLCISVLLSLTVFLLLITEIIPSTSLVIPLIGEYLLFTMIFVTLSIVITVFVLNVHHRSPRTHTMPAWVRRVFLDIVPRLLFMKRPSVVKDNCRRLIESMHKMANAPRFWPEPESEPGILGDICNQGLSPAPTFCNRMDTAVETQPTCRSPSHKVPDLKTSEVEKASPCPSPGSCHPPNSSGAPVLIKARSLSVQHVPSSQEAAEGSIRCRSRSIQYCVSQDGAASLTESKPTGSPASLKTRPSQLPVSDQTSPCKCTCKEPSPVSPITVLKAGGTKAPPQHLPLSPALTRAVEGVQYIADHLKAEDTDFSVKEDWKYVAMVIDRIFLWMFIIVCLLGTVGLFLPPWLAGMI

Compound	Ki [1]	Ki [2]	Ki ([3]; read-out: Ki)	further results
Brc1ccc(N2CCCN(CCCc3ccccc3)CC2)cn1	0.82 µM	1.5 µM	2.2 µM	–
CNC(=O)OCCC(CCCc1ccccc1)N(C)C (stereo not drawn)	11 µM	30 µM	100 µM	Activity [4]: Active; Activity [5]: Active
c1ccc(CN2CCN(c3cccnc3)CC2)cc1	9.6 µM	100 µM	> 300 µM	Ki ([3]; read-out: pKi (converted)): > 316 µM
c1ccc(CCCN2CCN(c3cccnc3)CC2)cc1	0.49 µM	3.5 µM	20 µM	Activity [4]: Active; Activity [5]: Active
CN1[C@@H](CC(=O)c2ccccc2)CCC[C@H]1C[C@H](O)c1ccccc1 [LOBELINE]	–	–	–	Kd [6]: 0.013 µM; pKd [6]: 7.9
c1ccc(CCN2CCCN(c3cccnc3)CC2)cc1	0.11 µM	2.4 µM	3.4 µM	–
CC(CCOC(=O)N(C)C)N(C)CC(O)Cc1ccccc1 (stereo not drawn)	500 µM	100 µM	> 1000 µM	pKi [3]: < 3
CNC(=O)OCCC(CCC(O)c1ccccc1)N(C)C (stereo not drawn)	100 µM	100 µM	> 300 µM	Ki ([3]; read-out: pKi (converted)): > 316 µM
c1cncc(N2CCCNCC2)c1	–	–	–	Ki [7]: 0.00072 µM
c1ccc(CCN2CCN(c3cccnc3)CC2)cc1	0.56 µM	8.9 µM	8.2 µM	Activity [5]: Active; Activity [8]: Active
CN(C)C(=O)OCCC(COc1ccccn1)N(C)C (stereo not drawn)	100 µM	300 µM	300 µM	–
CNC(=O)OCCC(C)N(C)Cc1ccccc1 (stereo not drawn)	300 µM	300 µM	300 µM	–
CNC(=O)OCCC(C)N(C)CCc1ccccc1 (stereo not drawn)	30 µM	300 µM	300 µM	–
CNC(=O)OCCC(CCCCCc1ccccc1)N(C)C (stereo not drawn)	2.7 µM	4.5 µM	50 µM	–
CN(C)C(CCCCc1ccccc1)CCOc1nccn1C (stereo not drawn)	0.76 µM	3.7 µM	8.3 µM	Activity [9]: Active
CN(C)C(=O)OCCC(COc1ccc(F)cc1)N(C)C (stereo not drawn)	500 µM	100 µM	300 µM	–
CNC(=O)OCCC(C)N(C)CCCc1ccccc1 (stereo not drawn)	50 µM	> 1000 µM	> 1000 µM	pKi [2]: < 3; pKi [3]: < 3
Brc1cccc(CCN2CCCN(c3cccnc3)CC2)c1	0.13 µM	1.9 µM	0.78 µM	–
CN(C)C(=O)OCCC(CCCc1ccccc1)N(C)C (stereo not drawn)	1.9 µM	4.9 µM	13 µM	Activity [4]: Active; Activity [5]: Active
CN(C)C(=O)OCCC(CCC(O)c1ccccc1)N(C)C (stereo not drawn)	30 µM	6.7 µM	5.9 µM	Ki ([3]; read-out: pKi (converted)): 6.03 µM
CNC(=O)OCCC(C)N(C)CC(O)c1ccccc1 (stereo not drawn)	300 µM	300 µM	1000 µM	–
CN(C)C(=O)OCCC(CCCCc1ccccc1)N(C)C (stereo not drawn)	1.1 µM	4.4 µM	11 µM	Activity [4]: Active; Activity [5]: Active
C(=C\N1CCCN(c2cccnc2)CC1)/c1ccccc1	0.099 µM	1.6 µM	2.9 µM	inhibition [10]: inactive; IC50 [11]: 1.1 µM
c1ccc(CN2CCCN(c3cccnc3)CC2)cc1	0.104 µM	3.4 µM	2.6 µM	Kd [6]: > 1 µM; pKd [6]: < 6; EC50 [12]: 1.8 µM; Rmax [13]: 6; EC50 [14]: 7.9 µM
CNC(=O)OCCC(CCCCc1ccccc1)N(C)C (stereo not drawn)	3.6 µM	30 µM	100 µM	Activity [4]: Active; Activity [5]: Active
c1ccc(CCCN2CCCN(c3cccnc3)CC2)cc1	0.082 µM	3.8 µM	3.8 µM	Kd [6]: > 1 µM; pKd [6]: < 6
CC(CCOC(=O)N(C)C)N(C)CCCc1ccccc1 (stereo not drawn)	300 µM	> 1000 µM	> 1000 µM	pKi [2]: < 3; pKi [3]: < 3
